Screening results as filed in PubChem.
A1 inh: inhibitors of the anti-apoptotic protein A1, read as caspase activation; AID 2462; MEF A1-2A-BIM cells, Caspase-Glo 3/7 luminescence, 3 h; percent of clofoctol response, vehicle zero; caspase activation, % (test concentration not listed); 330,000 compounds, 0.066% hits;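 active means over half of replicate activation scores above 10%, or exactly half above 10 with the replicate mean above 10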
H9c2 TAG inh: triacylglycerol accumulation inhibition; H9c2 cells, Nile Red lipid (TAG) fluorescence; cells loaded with 200 µM oleic acid; inhibition, % at 12.5 µM; 230,000 compounds, 0.66% hits; AID 651582;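 active means pattern-corrected inhibition of lipid staining of at least 50% with the nuclear-stain viability signal not falling by more than 50%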;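 further: 0% = DMSO wells and 100% = triacsin C control wells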
T cruzi inh: blocks replication of Trypanosoma cruzi; inhibition, % (test concentration not listed); AID 1885; T. cruzi beta-gal in NIH3T3, luminescence, 90 h; 300,000 compounds, 1.4% hits;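 active means mean inhibition across valid replicates above about 55%, limit read from the data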;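 further: signal also drops with host cell toxicity which is not excluded here; 0% = plate median of DMSO wells and 100% = zero luminescence signal; higher percent means less beta-gal luminescence so fewer parasites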
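Test system: β-gal T. cruzi (Tulahuen C4) inside NIH/3T3 cells / Quantity: 5,000 cells/well / Measured by: luminescence from GalScreen with 0.05% NP40, read after 60 min / Medium: DMEM plus 2% FBS / Measure: parasite load inhibition, % / Reagent: Tulahuen C4 trypomastigotes, 5000/well / Schedule: co-culture of at least 90 h after 3 h attachment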
CSC inhib: cancer stem cell inhibition. cancer stem cell-like cells viability, luminescence. inhibition, % at 7.5 µM. 300,000 compounds, 1.1% hits; in the data active means inhibition above about 75%; tested in HMLE shEcad cells
Calb FLC: affects C. albicans growth with fluconazole; 300,000 compounds, 0.57% hits; growth inhibition, % (no concentration beside the values); C. albicans CaCi-2 + fluconazole, Alamar Blue growth, 48 h;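 active means growth inhibition above about 58% in most replicates, limit read from the data, passing the limit was not always enough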;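 further: all wells also contain fluconazole at 8 µg/ml as a sub-toxic cotreatment; 0% = median of DMSO wells and 100% = median of geldanamycin control wells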
Beta cell apopt: beta cell apoptosis inhibition; INS-1E cytokine-induced death, ATP luminescence, 48 h; percent of positive-control rescue, neutral wells zero; protection from apoptosis, % (test concentration not listed); 300,000 compounds, 0.8% hits;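 active means Every replicate reaches about 75%, or at least half do and their mean reaches it too, limit read from the data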;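 further: 0% = cytokine-treated negative control wells and 100% = positive control rescue; higher means more ATP so stronger rescue from cytokine killing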
Active calls of the source: *; x = no result shown. Sampled rows, rich in hits. Any-hit rate of the full collection: about 3.1%.

SMILES	A1 inh	H9c2 TAG inh	T cruzi inh	CSC inhib	Calb FLC	Beta cell apopt
O=C(c1ccc(Cl)cc1)C1CCCN(Cc2ccc3nonc3c2)C1 (configuration not stated)	-0.3	-14.8	7.2	20.4	4.8	2.4
O=[N+]([O-])c1ccc(-[n+]2c(-c3ccccc3)cc(-c3ccccc3)cc2-c2ccccc2)cc1	0.2	x	56.7*	0.2	-1.5	x
CCOC(=O)C(C)Oc1cc(C)cc2oc(=O)c3c(c12)CCCC3 (configuration not stated)	x	x	27.3	x	0.6	x
CCOC(=O)c1ccc2[nH]c(-c3ccc(S(=O)(=O)F)cc3)cc(=O)c2c1	-0.7	x	-2.8	-0.8	x	0.9
C=C(C)[C@@H]1C2C(=O)O[C@H]1[C@H]1OC(=O)[C@@]34OC3C[C@]2(O)[C@@]14C (some centres not stated)	0.6	3.3	x	-3.4	x	-1.0
Nc1ncnc2c1ccn2[C@@H]1O[C@H](CO)[C@@H](O)[C@H]1O	-1.0	x	85.6*	-5.1	3.3	x
O=[N+]([O-])c1ccc(N2CCNCC2)cc1N1CCCCCC1	0.3	18.3	6.7	8.5	-1.9	-5.9
Cc1ccsc1C(=O)C1CCCN(Cc2c(C)nn(C(C)C)c2C)C1 (configuration not stated)	0.4	-21.5	61.7*	x	-2.2	3.4
CCOc1cc2c(cc1OCC)-n1cccc1C(c1cccc(F)c1)NC2 (configuration not stated)	-0.2	x	28.0	-8.2	7.2	1.3
CCCn1ncc(CN2CCCC(C(=O)c3cccc(OC)c3)C2)c1C (configuration not stated)	-0.9	7.6	68.0*	2.5	0.3	-6.9
CN1CCN(c2ccc([N+](=O)[O-])c(NCc3ccco3)c2)CC1	-0.1	x	46.0	93.0*	-22.6	3.0
O=C(Nc1nc(-c2ccccc2)c(-c2ccccc2)s1)c1ccc(S(=O)(=O)N(CCCl)CCCl)cc1	-0.4	x	56.2*	10.3	4.7	6.2
O=[N+]([O-])c1ccc(N2CCNCC2)cc1NCc1ccco1	-0.2	x	4.8	8.8	-12.9	-3.2
Cc1ccsc1C(=O)C1CCCN(Cc2ccc(-n3cccn3)cc2)C1 (configuration not stated)	-0.1	-16.5	61.4*	-4.9	2.0	-5.2
CCn1cc(CN2CCCC(C(=O)c3cccc(OC)c3)C2)c(C)n1 (configuration not stated)	0.3	-16.1	58.4*	-11.4	9.0	-1.0
CC1CCCN(c2ccc(C(=O)N3CCC4(CC3)OCCO4)cc2[N+](=O)[O-])C1 (configuration not stated)	-0.7	12.5	11.6	115.7*	-8.9	-26.6
Oc1ccc(/C=N/NP(=S)(c2ccccc2)c2ccccc2)c(O)c1O	0.0	x	4.2	-16.4	104.2*	1.0
O=C([O-])c1ccc(-[n+]2c(-c3ccccc3)cc(-c3ccccc3)cc2-c2ccccc2)cc1	0.6	x	30.9	-9.4	-22.2	11.7
Clc1ccccc1C1=NCc2nncn2-c2sc(Br)cc21	0.1	-2.1	-5.9	-7.4	-11.9	x
CC1=C(C)CC2(C(=O)NC(=O)NC2=O)C(C)C1 (configuration not stated)	x	4.0	x	x	x	x
CC1=C2[C@H]3OC(=O)[C@@H](C)[C@@H]3CC[C@@]2(C)C=CC1=O	0.2	x	x	-7.3	x	1.6
COC(COC(N)=O)C1=C(N2CC2)C(=O)C(C)=C(N2CC2)C1=O (configuration not stated)	x	59.7*	x	x	x	x
Cc1cnc(-n2c(=S)[nH]c3ccccc3c2=O)s1	-0.2	-6.1	x	x	x	-8.2
Nc1cccc(SC2CC(=O)N(c3ccc(Cl)cc3C(=O)c3ccccc3)C2=O)c1 (configuration not stated)	x	-8.1	x	x	x	x
Nc1c(C(=O)NCCCc2ccccc2)c2nc3ccccc3nc2n1Cc1cccs1	-0.5	23.5	57.8*	42.9	4.9	-12.4
SMILES	A1 inh	H9c2 TAG inh	T cruzi inh	CSC inhib	Calb FLC	Beta cell apopt
O=[N+]([O-])c1ccccc1-c1cc(-c2ccccc2)cc(-c2ccccc2)[n+]1Cc1ccccc1Cl	0.1	x	56.2*	36.5	-12.1	134.0*
CC12CCC(=O)C=C1CC(N1CC1)C1C2CCC2(C)C(O)CCC12 (configuration not stated)	x	3.6	x	x	x	x
CN1CCN(c2ccc([N+](=O)[O-])c(N3CCCCC3)c2)CC1	0.3	x	79.5*	36.4	-33.2	-5.1
O=C(CN1CCOCC1)c1cccc2ccccc12	0.4	-10.2	2.5	-3.5	19.9	-0.7
CCOC(=O)c1c(NC(=O)c2c(N)n(CCCOC)c3nc4ccccc4nc23)sc2c1CCCC2	-0.3	x	64.0*	3.0	-16.3	1.8
C[C@]12CC(=O)CC1CCC1C2CC[C@@]2(C)C1CC[C@@H]2O (some centres not stated)	0.9	x	-1.2	14.6	4.8	-3.1
CCCn1cc(CN2CCCC(C(=O)c3cccc(OC)c3)C2)c(C)n1 (configuration not stated)	0.4	x	50.0	-3.8	-8.8	-3.5
FC(F)(F)c1ccc(CNCCc2ccc3c(c2)OCO3)cc1	0.3	x	55.3*	40.8	-11.2	-8.6
O=[N+]([O-])c1cccc(NP(=O)(Oc2ccccc2)Oc2ccccc2)c1	0.7	x	-18.3	5.9	-21.2	1.6
O=c1[nH]c(=O)n(-c2ccccc2)c(O)c1/C=C1/C(c2ccccc2)=Nc2ccccc21	1.5	x	7.1	88.4*	-13.9	7.9
COC(=O)C1=C(c2c(C)noc2C)C[C@@H]2CC[C@H]1N2C(=O)NCCNC(C)=O	0.9	1.1	x	0.7	x	-0.5
CCN1/C(=C\C=C\C2=[N+](CC)c3ccccc3C2(C)C)C(C)(C)c2ccccc21	-2.6	-258.5	54.8*	92.7*	-5.9	118.6*
N#CC(=C(O)c1ccc(S(=O)(=O)N(CCCl)CCCl)cc1)c1nc2ccccc2[nH]1	x	-4.3	x	x	x	x
CC(C)[C@H]1C(=O)O[C@H](C(C)C)C(=O)N(C)[C@@H](C(C)C)C(=O)O[C@H](C(C)C)C(=O)N(C)[C@@H](C(C)C)C(=O)O[C@H](C(C)C)C(=O)N1C	-0.2	x	55.2*	-7.3	87.8*	109.0*
COc1cc2c(cc1OC)[C@@H]1C(=O)c3ccc4c(c3O[C@@H]1CO2)C[C@H](C(C)C)O4	-1.0	-8.4	-19.7	40.6	2.4	132.6*
c1ccc(-c2ccc(-c3n(-c4ccccn4)c4ccccc4[n+]3-c3ccccn3)cc2)cc1	x	10.7	59.9*	x	-1.4	x
CCOCCCn1c(N)c(C(=O)Nc2sc3c(c2C(=O)OC)CCCC3)c2nc3ccccc3nc21	0.4	x	7.4	x	4.1	x
CC(C)(C)C(O)C(Oc1ccc(Cl)cc1)n1cncn1 (configuration not stated)	-0.1	1.4	59.8*	7.2	x	x
COc1ccc(-[n+]2c(-c3ccccc3)cc(-c3ccccc3)cc2-c2ccccc2)cc1	-0.2	x	28.6	41.8	108.4*	111.3*
Cc1cc(C)c(NC2=NCCS2)cc1C	x	-17.0	x	x	x	x
